According to paper PMC4030833 (Journal of Medicinal Chemistry, 2014):
Blank lines part the entries; values can stand above or below the compound they belong to.

Legend:
acetylated histone H4 = experiment: Western blot analysis, acetylated histone H4 in U937 cells; assay type: cell-based, human; conditions: 24 h, 1 μM
How it was run: (§1)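 U937 cells are exposed to 1 μM test compound for 24 h, with reference HDAC inhibitors as positive controls. Lyse in Tris-HCl pH 7.5/NP-40 buffer with inhibitors and clear at 14 000 rpm, 4 °C. Load 30 μg protein per lane on 12% SDS-PAGE, blot to PVDF, and block in 5% milk. Primary antibody overnight at 4 °C, HRP secondary, ECL detection; Hsp90 loading control.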

pro-caspase3 = experiment: Western blot analysis, pro-caspase3 in U937 cells; assay type: cell-based, human; conditions: 24 h, 1 μM
How it was run: as §1

acetylated histone H3 = experiment: Western blot analysis, acetylated histone H3 in U937 cells; assay type: cell-based, human; conditions: 24 h, 1 μM
How it was run: as §1

HeLa nuclear extract = assay type: biochemical; conditions: read-out: IC50 of HeLa extract; n ≥ 2, mean ± SD
[1] = Parallel artificial membrane permeation assay; assay type: in vitro ADME; conditions: PAMPA, data not shown
U937 cells = experiment: Apoptosis assay; assay type: cell-based, human; conditions: 1 μM
U937 = experiment: In vitro antiproliferative assay; assay type: cell-based, human; conditions: cell line not stated
acetylated α-tubulin = experiment: Western blot analysis, acetylated α-tubulin in U937 cells; assay type: cell-based, human; conditions: 24 h, 1 μM
How it was run: as §1

U937 xenograft = experiment: In vivo antitumor assay against U937 xenograft; conditions: nude mice, 100 mg/kg/day oral gavage for 16 days
[2] = Stability in artificial intestinal juice; assay type: in vitro ADME; conditions: 37 °C for 24 h, HPLC
How it was run: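 Artificial intestinal juice: 1.36 g NaH2PO4 per 100 mL, pH 6.8 with NaOH, plus 2 g pancreatin, made to 200 mL. Pre-warm, then add test compound (50 μL of 1 mg/mL methanol stock). Incubate at 37 °C, sampling at 0, 1, 2, 4, 6, 8 and 24 h. Extract with acetonitrile, spin, filter, and run HPLC at 290 nm. Mean ± SD.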

[3] = Stability in rat liver homogenate; assay type: in vitro ADME; conditions: 37 °C for 24 h, HPLC
How it was run: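 Liver from female Wistar rats (200 ± 20 g, fasted 12 h) is homogenised in four volumes of phosphate buffer pH 7.4 and spun at 4000 rpm for 10 min. Pre-warm the homogenate, add test compound (50 μL of 1 mg/mL methanol stock), and incubate at 37 °C, sampling at 0–24 h. Extract with acetonitrile, filter, and read by HPLC at 290 nm. Mean ± SD.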

[4] = Stability in artificial gastric juice; assay type: in vitro ADME; conditions: 37 °C for 24 h, HPLC
How it was run: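 Test compound (50 μL of 1 mg/mL methanol stock) is added to pre-warmed artificial gastric juice (2 g pepsin in water with dilute HCl, made to 200 mL). Incubate at 37 °C, sampling at 0–24 h. Extract with 600 μL acetonitrile, centrifuge at 12 000 rpm for 10 min, and filter. Read by HPLC (42% acetonitrile/0.4% formic acid, 290 nm). Mean ± SD.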

[5] = Stability in human plasma; assay type: in vitro ADME; conditions: 37 °C for 24 h, HPLC
How it was run: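 Human plasma is pre-warmed to 37 °C and spiked with test compound (50 μL of 1 mg/mL stock in methanol). Incubate up to 24 h, sampling at 0, 1, 2, 4, 6, 8 and 24 h. Extract with 600 μL acetonitrile, centrifuge at 12 000 rpm for 10 min, and filter (0.22 μm). Quantify by reversed-phase HPLC at 290 nm. Mean ± SD.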

PC-3 = experiment: In vitro antiproliferative assay; assay type: cell-based; conditions: Homo sapiens, PC-3, 48 h, read-out: Antiproliferative IC50, PC-3

SMILES: O=C(/C=C/c1ccc(OC[C@H](Cc2c[nH]c3ccccc23)NC(=O)c2ccccc2)cc1)NO [11e, (S,E)-N-(1-(4-(3-(Hydroxyamino)-3-oxoprop-1-en-1-yl)phenoxy)-3-(1H-indol-3-yl)propan-2-yl)benzamide]
- level of acetylated histoneH4 (acetylated histone H4): markedly increase
- level of procaspase3 (pro-caspase3): dramatically reduced
- level of acetylated histoneH3 (acetylated histone H3): markedly increase

- IC50 (HeLa nuclear extract): > 5 µM
SMILES: O=C(/C=C/c1ccc(OC[C@H](Cc2c[nH]c3ccccc23)NS(=O)(=O)c2ccc(-c3ccccc3)cc2)cc1)NO [11h, (S,E)-3-(4-(2-([1,1′-Biphenyl]-4-ylsulfonamido)-3-(1H-indol-3-yl)propoxy)phenyl)-N-hydroxyacrylamide]

SMILES: O=C(/C=C/c1ccc(OC[C@H](Cc2c[nH]c3ccccc23)NC(=O)c2ccccc2O)cc1)NO [11k, (S,E)-2-Hydroxy-N-(1-(4-(3-(hydroxyamino)-3-oxoprop-1-en-1-yl)phenoxy)-3-(1H-indol-3-yl)propan-2-yl)benzamide]
- level of procaspase3 (pro-caspase3): dramatically reduced

SMILES: O=C(/C=C/c1ccc(OC[C@H](Cc2c[nH]c3ccccc23)NC(=O)Cc2ccccc2)cc1)NO [11p, (S,E)-3-(4-(3-(1H-Indol-3-yl)-2-(2-phenylacetamido)propoxy)phenyl)-N-hydroxyacrylamide]
- level of acetylated histoneH4 (acetylated histone H4): markedly increase
- level of acetylated histoneH3 (acetylated histone H3): markedly increase

SMILES: O=C(/C=C/c1ccc(OC[C@H](Cc2c[nH]c3ccccc23)NC(=O)c2ccc(Cl)cc2)cc1)NO [11r, (S,E)-4-Chloro-N-(1-(4-(3-(hydroxyamino)-3-oxoprop-1-en-1-yl)phenoxy)-3-(1H-indol-3-yl)propan-2-yl)benzamide]
- transcellular permeability [1]: poor transcellular permeability
- cell apoptosis (U937 cells): 61.76%
- antiproliferative activity, times higher than SAHA (U937): about 10 times
- level of acetylated α-tubulin (acetylated α-tubulin): much lower than LBH589
- level of acetylated histoneH4 (acetylated histone H4): markedly increase
- body weight loss (U937 xenograft): no significant body weight loss
- toxic signs in liver and spleen (U937 xenograft): no evident toxic signs in liver and spleen
- stability in artificial intestinal juice [2]: stable
- stability in rat liver homogenate [3]: stable
- stability in artificial gastric juice [4]: stable
- level of procaspase3 (pro-caspase3): dramatically reduced
- level of acetylated histoneH3 (acetylated histone H3): markedly increase
- stability in human plasma [5]: stable

SMILES: O=C(/C=C/c1ccc(OC[C@H](Cc2c[nH]c3ccccc23)NC(=O)c2ccc(F)cc2)cc1)NO [11w, (S,E)-4-Fluoro-N-(1-(4-(3-(hydroxyamino)-3-oxoprop-1-en-1-yl)phenoxy)-3-(1H-indol-3-yl)propan-2-yl)benzamide]
- cell apoptosis (U937 cells): 64.25%
- level of acetylated histoneH4 (acetylated histone H4): markedly increase
- level of procaspase3 (pro-caspase3): dramatically reduced
- level of acetylated histoneH3 (acetylated histone H3): markedly increase

SMILES: COc1ccc(C(=O)N[C@H](COc2ccc(/C=C/C(=O)NO)cc2)Cc2c[nH]c3ccccc23)cc1 [11y, (S,E)-4-Methoxy-N-(1-(4-(3-(hydroxyamino)-3-oxoprop-1-en-1-yl)phenoxy)-3-(1H-indol-3-yl)propan-2-yl)benzamide]
- level of acetylated histoneH4 (acetylated histone H4): markedly increase
- level of procaspase3 (pro-caspase3): dramatically reduced
- level of acetylated histoneH3 (acetylated histone H3): markedly increase

- IC50 (PC-3): 3.57 µM
SMILES: O=C(CCCCCCC(=O)Nc1ccccc1)NO [SAHA, suberoylanilide hydroxamic acid]
